The text below walks through data of ChEMBL document CHEMBL1145845, “Acetogenins as selective inhibitors of the human ovarian 1A9 tumor cell line” (2003).

In general, Inhibition refers to the relative decrease from the control value, in per cent.

Converted amounts (≈) assume the structure as drawn. The source made the active and inactive calls.

Assay [1] has as its system 1A9/ptx-10. The assay can be described thus: Percent inhibition against PTX10 human tumor cell line at >10 ug/mL. It is filed as functional.
The subject of assay [2] is 1A9. Briefly: Effective dose required for inhibitory activity against 1A9 human tumor cell line. It is filed as functional. The following applies: read-out: ED50 (the source's name). The gist of the method:
(§1)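 Human tumor lines were grown in RPMI-1640 with 25 mM HEPES, 0.25% sodium bicarbonate, 10% FBS and 100 µg/mL kanamycin. KB-VIN is a vincristine-resistant KB subline, and PTX10 is a 1A9 subline with mutated β-tubulin. Trypsinized cells (1500–7500/well) got compound from DMSO stock for 3 days continuous. Cells were fixed with cold 50% TCA, stained with 0.4% SRB, and read at 562 nm. ED50 is the 50% growth-reduction concentration; not active means ≤5% inhibition at the top concentration.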

Assay [3] concerns HCT-8. The assay can be described thus: Effective dose required for inhibitory activity against HCT-8 human tumor cell line. The format is functional. The conditions noted are these: read-out: ED50 (the source's name). The essentials:
as §1

Assay [4] deals with CAKI-1. Briefly: Effective dose required for inhibitory activity against CAK1 human tumor cell line; Not active. The format is functional, cell-based. The gist of the method:
as §1

Assay [5] relates to MCF7. The assay can be described thus: Effective dose required for inhibitory activity against MCF-7 human tumor cell line. It is filed as functional. The conditions noted are these: read-out: ED50 (the source's name). The essentials:
as §1

Assay [6] relates to KB. The assay can be described thus: Effective dose required for inhibitory activity against KB human tumor cell line. It is filed as functional. The conditions noted are these: read-out: ED50 (the source's name). The gist of the method:
as §1

In assay [7] the test system is A549. Briefly: Effective dose required for inhibitory activity against A549 human tumor cell line. The following applies: read-out: ED50 (the source's name). It is filed as functional. The essentials: as §1
Assay [8] concerns HOS. The assay can be described thus: Effective dose required for inhibitory activity against HOS human tumor cell line. The format is functional. The conditions noted are these: read-out: ED50 (the source's name). The essentials: as §1
Assay [9] relates to PC-3. Briefly: Effective dose required for inhibitory activity against PC-3 human tumor cell line. It is filed as functional. The following applies: read-out: ED50 (the source's name). The gist of the method: as §1
Assay [10] relates to SK-MEL-2. Briefly: Effective dose required for inhibitory activity against SK-MEL-2 human tumor cell line. It is filed as functional. The following applies: read-out: ED50 (the source's name). The gist of the method:
as §1

Assay [11] concerns KB. The assay can be described thus: Effective dose required for inhibitory activity against KB-VIN human tumor cell line. It is filed as functional. The following applies: read-out: ED50 (the source's name). The gist of the method: as §1
Assay [12] relates to CAKI-1. The assay can be described thus: Effective dose required for inhibitory activity against CAK1 human tumor cell line. It is filed as functional. The conditions noted are these: read-out: ED50 (the source's name). The essentials:
as §1

Assay [13] concerns 1A9/ptx-10. The assay can be described thus: Effective dose required for inhibitory activity against PTX10 human tumor cell line. The conditions noted are these: read-out: ED50 (the source's name). The format is functional. The essentials: as §1

The compound `CCCCCCCCCCCCCCCCCC1OC1C1OC1CCCCCCCCC1=C[C@H](C)OC1=O` (stereo partly drawn) gave an Inhibition in [1] of 15%. The EC50 in [2] is 8800 ng/mL (≈ 16.5 µM); in assay [3] it was > 20 µg/mL; in assay [5] it was > 20 µg/mL; in assay [6], > 20 µg/mL; in assay [7] it was > 20 µg/mL; in [8], > 20 µg/mL. In addition, the EC50 in assay [9], in assay [10] and in [11] was > 20 µg/mL in each case. The NA entry in assay [4] is “inactive”.

Consider `CCCCCCCCCC[C@H](O)[C@H]1CC[C@H]([C@H]2CC[C@H]([C@H](O)CCCCCCCC[C@@H](O)CC3=C[C@H](C)OC3=O)O2)O1` [MOLVIZARIN], for which the EC50 in assay [2] was determined as 0.005 ng/mL (≈ 8.41e-06 µM); in [3], 14.9 µg/mL (≈ 25 µM); in [5], 7.7 µg/mL (≈ 12.9 µM); in assay [6], 10 µg/mL (≈ 16.8 µM); in assay [7], 12.9 µg/mL (≈ 21.7 µM); in assay [12] it was 16.4 µg/mL (≈ 27.6 µM). Moreover, the EC50 worked out at 9.9 µg/mL (≈ 16.6 µM) in [8]; 8.7 µg/mL (≈ 14.6 µM) in assay [13]; 12.9 µg/mL (≈ 21.7 µM) in assay [9]; 16.4 µg/mL (≈ 27.6 µM) in assay [10]; 13.9 µg/mL (≈ 23.4 µM) in assay [11].

Regarding `CCCCCCCCCCCCC(O)C(O)CCC(O)[C@H]1CC[C@H](CCCCCCC[C@@H](O)CC2=C[C@H](C)OC2=O)O1` (stereo partly drawn), in assay [1], the Inhibition came out at 37%. Besides, the EC50 in assay [2] is 70 ng/mL (≈ 0.117 µM); in assay [3], > 20 µg/mL; in assay [5], 11.5 µg/mL (≈ 19.3 µM); in [6] it was > 20 µg/mL; in assay [7], > 20 µg/mL; in [12], > 20 µg/mL. Also, the EC50 in [8], in assay [9], in assay [10] and in assay [11] was > 20 µg/mL throughout.

In assay [1], `CCCCCCCCC[C@H](O)[C@@H]1CC[C@@H]([C@@H]2CC[C@@H](CCCCCCCCCC[C@H](O)CC3=C[C@H](C)OC3=O)O2)O1` returned an Inhibition of 30%. The EC50 in assay [2] turned out to be 1930 ng/mL (≈ 3.33 µM); in [3], 13.8 µg/mL (≈ 23.8 µM); in assay [5], 7.6 µg/mL (≈ 13.1 µM); in [6], 13.5 µg/mL (≈ 23.3 µM); in assay [7], 17.2 µg/mL (≈ 29.7 µM); in assay [12] it was 17.8 µg/mL (≈ 30.7 µM). For the same compound, the EC50 was 16 µg/mL (≈ 27.6 µM) in assay [8], 14.5 µg/mL (≈ 25 µM) in assay [9], 15.3 µg/mL (≈ 26.4 µM) in assay [10] and > 20 µg/mL in assay [11].

`CCCCCCCCCCCC[C@@H](O)[C@H]1CC[C@H]([C@H](O)CCCCC(=O)CCCCC[C@@H](O)CC2=C[C@H](C)OC2=O)O1` [ANNONACINONE]: the Inhibition in assay [1] came to 36%. In addition, the EC50 was 740 ng/mL (≈ 1.24 µM) in [2]; > 20 µg/mL in [3]; 11.5 µg/mL (≈ 19.3 µM) in assay [5]; 18.3 µg/mL (≈ 30.8 µM) in assay [6]; > 20 µg/mL in [7]; > 20 µg/mL in assay [12]. The EC50 in [8], in assay [9], in assay [10] and in assay [11] was > 20 µg/mL each time.

As for `CCCCCC(O)C(O)CCCCCC[C@@H](O)[C@H]1CC[C@H](CCCCCCCCCC[C@@H](O)CC2=C[C@H](C)OC2=O)O1` (stereo partly drawn) [MURICIN A], the EC50 is 330 ng/mL (≈ 0.553 µM) in assay [2]; 15 µg/mL (≈ 25.1 µM) in [3]; 6 µg/mL (≈ 10.1 µM) in assay [5]; 12.8 µg/mL (≈ 21.4 µM) in assay [6]; 16.8 µg/mL (≈ 28.1 µM) in assay [7]; > 20 µg/mL in assay [12]. Also, the EC50 was found to be 18.4 µg/mL (≈ 30.8 µM) in assay [8]; 8.2 µg/mL (≈ 13.7 µM) in [13]; 14.1 µg/mL (≈ 23.6 µM) in assay [9]; 18 µg/mL (≈ 30.2 µM) in [10]; 15 µg/mL (≈ 25.1 µM) in assay [11].

`CCCCCCCCCCCC[C@@H](O)[C@H]1CC[C@@H]([C@@H](O)CCCCCCC(O)CCCCC[C@@H](O)CC2=C[C@H](C)OC2=O)O1` (stereo partly drawn): the EC50 worked out at 80 ng/mL (≈ 0.128 µM) in assay [2]; 15 µg/mL (≈ 24 µM) in assay [3]; 6.6 µg/mL (≈ 10.6 µM) in assay [5]; 10.8 µg/mL (≈ 17.3 µM) in assay [6]; 14.5 µg/mL (≈ 23.2 µM) in assay [7]; 17.3 µg/mL (≈ 27.7 µM) in [12]. The EC50 was determined as 15 µg/mL (≈ 24 µM) in assay [8]; 8.7 µg/mL (≈ 13.9 µM) in [13]; 14 µg/mL (≈ 22.4 µM) in [9]; 15.1 µg/mL (≈ 24.2 µM) in [10]; 14 µg/mL (≈ 22.4 µM) in [11].

Consider `CCCCCCCC(O)C(O)CCCC[C@@H](O)[C@H]1CC[C@H](CCCCCCCCCCCCC2=C[C@H](C)OC2=O)O1` (stereo partly drawn), for which the Inhibition in assay [1] was determined as 37%. Further, the EC50 was 770 ng/mL (≈ 1.33 µM) in assay [2]; > 20 µg/mL in [3]; 10.5 µg/mL (≈ 18.1 µM) in [5]; 15.1 µg/mL (≈ 26 µM) in assay [6]; > 20 µg/mL in assay [7]; > 20 µg/mL in assay [12]. Besides, the EC50 was > 20 µg/mL in [8], 17.5 µg/mL (≈ 30.1 µM) in assay [9], 17.5 µg/mL (≈ 30.1 µM) in assay [10] and > 20 µg/mL in assay [11].
